# Assay results reported in ChEMBL document CHEMBL2157878, “In vitro cellular uptake and dimerization of signal transducer and activator of transcription-3 (STAT3) identify the photosensitizing and imaging-potential of isomeric photosensitizers derived from chlorophyll-a and bacteriochlorophyll-a” (J Med Chem, 2011).
# Activity calls are given as the source filed them. The calls are words filed in the database; no cut-off is given here.
# How the values were obtained:
# [1] = Photostability of the compound in 17% bovine calf serum assessed as rate of photobleaching at 6.5 uM after 20 to 22 mins in presence of light (75 mW/cm'2); type: ADME; settings: cattle, read-out: Drug degradation
# Summary of the method: (§1)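 Equimolar (6.5 μM) photosensitizer solutions in 17% bovine calf serum were irradiated at 75 mW/cm². Absorption spectra were recorded at successive time points, and the normalized long-wavelength absorbance was plotted against time to follow photobleaching.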
# [2] = Drug uptake in human BCC1 cells at 200 nM incubated for 30 mins measured after 4 to 24 hrs by fluorescent microscopy; type: ADME, cell-based; settings: bcc1, 0.5 h, 0.2 µM
# [3] = target: MAP kinase p38 (Homo sapiens) (UniProt O15264+Q15759+Q16539+P53778); assay: Activation of p38 MAPK in human BCC1 cells assessed as dimerization of STAT3 after 9 mins by Western blotting in presence of 665 nm laser light; type: cell-based
# Summary of the method: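 Subconfluent BCC1 cells, 2 h in serum-free DMEM with 2-fold serially diluted PS, then 665 nm dye-laser light for 9 min at 37°C (3 J/cm²) in serum-free medium. Cells extracted immediately and lysed in RIPA. 20 μg protein run on 6–10% SDS gels and immunoblotted for STAT3, p38/P-p38 and EGFR with ECL detection. Crosslinking given as % monomeric STAT3 converted to dimer form I.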
# BCC1 [4] = assay: Increase in STAT3 cross linking level in human BCC1 cells assessed as dimerization of STAT3 after 9 mins by Western blotting in presence of 665 nm light
# [5] = test system: BCC1 cells (Homo sapiens); assay: Ratio of drug uptake in human BCC1 cells in serum free medium to drug uptake in human BCC1 cells in medium containing 10% fetal calf serum by fluorescent microscopy
# Mus musculus [6] = assay: Drug uptake in BALB/c mouse xenografted with mouse Colon 26 cells at 1 umol/kg, iv after 72 hrs by fluorescence imaging; type: ADME, organism-based; settings: in vivo
# Summary of the method: (§2)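 BALB/c mice (3/group) with Colon26 tumours (1×10⁶ cells s.c., right axilla, grown to 4–5 mm) were shaved and given 1.0 μmol/kg PS i.v. Whole-body fluorescence imaged under ketamine/xylazine at 24, 48 and 72 h: 540/40 nm illumination, long-pass emission filter, spectral unmixing of autofluorescence. Read-out is mean intensity of a 20 mm tumour ROI (AU), mean ± SD of 3 mice.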
# Colon 26 [7] = assay: Drug uptake in mouse Colon 26 cells at 400 nM after 24 hrs by flow cytometry; type: ADME, cell-based; settings: colon 26, 24 h, 0.4 µM
# Summary of the method: (§3)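 Colon26 cells seeded at 0.33×10⁶ per well and grown overnight, then given 100–800 nM PS in triplicate at 37°C, with no-PS wells for autofluorescence. Harvested by trypsin, spun cold, and run on flow cytometry (Ex 633 nm, Em 730±45 nm, 10,000 events). Value is mean fluorescence of triplicates minus autofluorescence.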
# BCC1 [8] = assay: Induction of apoptosis in human BCC1 cells assessed as survival after 24 hrs by trypan blue assay; type: functional, cell-based
# Summary of the method: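 BCC1 cells were loaded for 2 h in serum-free DMEM with 2-fold serial dilutions of photosensitizer. After washing, they were illuminated in serum-free medium at 37° with 665 nm dye-laser light for 9 min (3 J/cm²). Cells were then cultured 24 h in DMEM/10% FCS and trypsinized. Trypan blue-excluding cells were counted by hemocytometer and expressed relative to untreated controls.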
# [9] = Drug uptake in BALB/c mouse tumor xenografted with mouse Colon 26 cells at 1 umol/kg, iv after 24 hrs by fluorescence imaging; type: ADME, organism-based, Neoplasm; settings: in vivo; summary of the method: as §2
# Colon 26 [10] = assay: Photosensitizing activity in mouse Colon 26 assessed as cell viability at 0.0625 uM after 24 hrs followed by illumination with 665 nm laser light and 48 hrs incubation in dark by MTT assay in presence of serum; type: functional, cell-based
# Summary of the method: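 Colon26 cells, 3×10³/well in RPMI/10% FCS, were incubated 24 h in the dark with photosensitizer at 0.3 μM or 0.0625 μM. Medium was replaced with drug-free complete medium before illumination at 0–4 J/cm², 3.2 mW/cm², at each compound's peak wavelength (660, 665 or 674 nm). After 48 h in the dark, MTT was added for the last 4 h and absorbance read at 570 nm. Four replicate wells per condition, three independent experiments.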
# BCC1 [11] = assay: Reduction in EGFR levels in human BCC1 cells after 9 mins by Western blotting in presence of 665 nm laser light; type: functional, cell-based
# Summary of the method: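 BCC1 cells were incubated 2 h in serum-free DMEM with 2-fold serially diluted photosensitizer, washed, and illuminated with 665 nm light for 9 min (3 J/cm²). They were extracted immediately in RIPA buffer. Extracts (20 μg protein) were run on 6–10% SDS gels and immunoblotted for STAT3, EGFR, p38 and P-p38 with ECL detection. STAT3 crosslinking was scored as percent conversion of monomer into dimer form I.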
# Colon 26 [12] = assay: Drug uptake in mouse Colon 26 cells at 800 nM after 24 hrs by flow cytometry; type: ADME, cell-based; settings: colon 26, 24 h, 0.8 µM; summary of the method: as §3
# Mus musculus [13] = assay: Drug uptake in BALB/c mouse xenografted with mouse Colon 26 cells at 1 umol/kg, iv after 24 hrs by fluorescence imaging; type: ADME, organism-based; settings: in vivo; summary of the method: as §2
# [14] = Drug uptake in human BCC1 cells assessed as deposition in mitochondria at 200 nM after 30 mins by phase contrast microscopy; type: ADME; settings: bcc1, 0.5 h, 0.2 µM
# Summary of the method: (§4)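 BCC1 cells in subconfluent culture, washed and incubated 30 min in serum-free DMEM with 200 nM PS. Washed free of PS and imaged at 640X under phase contrast and HPPH fluorescence (Ex 410/40, Em 675/750 nm). Cell PS also quantified by solubilising cells and reading fluorescence (Ex 415, Em 667 nm).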
# [15] = Drug uptake in human BCC1 cells assessed as deposition in mitochondria at 200 nM after 30 mins by HPPH fluorescence spectrophotometry; type: ADME; settings: bcc1, 0.5 h, 0.2 µM; summary of the method: as §4
# [16] = Photostability of the compound in 17% bovine calf serum assessed as decrease in rate of photobleaching at 6.5 uM after 40 mins in presence of light (75 mW/cm'2); type: ADME; settings: cattle; summary of the method: as §1
# Colon 26 [17] = assay: Antitumor activity against mouse Colon 26 cells xenografted in parenterally dosed BALB/c mouse assessed as tumor cure at 1 umol/kg after 24 hrs followed by illumination with 128 J/cm'2, 14 mW/cm'2 laser light measured after 60 days; type: functional
# Summary of the method: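 Subcutaneous Colon26 tumours in BALB/c mice (10/group), dosed at 4–5 mm diameter with 1 μmol/kg PS. At 24 h, unanaesthetised restrained mice received laser light to the tumour (665, 660 or 674 nm by compound; 128 J/cm², 14 mW/cm²). Tumours measured daily (V = L·W²/2). Cure means no palpable tumour by day 60–90. Euthanasia at 400 mm³.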
# Mus musculus [18] = assay: Drug uptake in BALB/c mouse xenografted with mouse Colon 26 cells at 1 umol/kg, iv after 48 hrs by fluorescence imaging; type: ADME, organism-based; settings: in vivo; summary of the method: as §2
# Heart = assay: Drug uptake in BALB/c mouse heart xenografted with mouse Colon 26 cells at 150 uCi administered parenterally after 2 hrs by PET analysis; type: ADME, tissue-based; settings: in vivo, other
# Muscle tissue = assay: Drug uptake in BALB/c mouse muscle xenografted with mouse Colon 26 cells at 150 uCi administered parenterally after 2 hrs by PET analysis; type: ADME, tissue-based; settings: in vivo
# [19] = Drug uptake in BALB/c mouse tumor xenografted with mouse Colon 26 cells at 150 uCi administered parenterally after 2 hrs by PET analysis; type: ADME, Neoplasm; settings: in vivo, other
smiles,measurement,setting,value
CCc1c(C)c2cc3nc(c4c5[nH]c(cc6nc(cc1[nH]2)C(C)=C6C(C)OCc1cccc(I)c1)c(C)c5C(=O)C4)[C@@H](CCC(=O)O)[C@@H]3C (stereo partly specified),degraded at 6.5 µM,[1],50%
same,Drug uptake,[2],Active
same,Activity,[3],Active
same,Activity,BCC1 [4],Active
same,Ratio,[5],4
same,Drug uptake,Mus musculus [6],Active
same,Drug uptake,Colon 26 [7],Active
same,Activity,BCC1 [8],Dose-dependent effect
same,Drug uptake,[9],Not Active
same,Activity,Colon 26 [10],Active
same,Activity,BCC1 [11],Active
same,Drug uptake,Colon 26 [12],Active
same,Drug uptake,Mus musculus [13],Active
same,Drug uptake,[14],Active
same,Drug uptake,[15],Active
same,Stability,[16],Stable
same,Activity,Colon 26 [17],inactive
same,Drug uptake,Mus musculus [18],Active
OC[C@H]1O[C@@H](O)[C@H]([18F])[C@@H](O)[C@@H]1O [FLUDEOXYGLUCOSE-F18],Drug uptake,Heart,Active
same,Drug uptake,Muscle tissue,Active
same,Drug uptake,[19],Active
